Active and inactive are the calls of the source. The calls are words filed in the database; no cut-off is given here.
Legend:
[1] = system: Caco-2; assay: Downregulation of PKCalpha expression in human Caco-2 cells at 1 ug/ml incubated for 48 hrs by immunostaining based confocal microscopic analysis; assay type: functional, cell-based; conditions: dose 1.0 µg/ml
Summary of the method: (§1)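 Caco-2 cells were seeded at 40 000/well and treated for 48 h as in the viability assay. They were fixed in 3.7% PFA for 20 min and permeabilised in HBSS/0.5% Triton X100/1% BSA. Anti-PKCζ (1/50) or anti-PKCα (1/200) was applied overnight at 4°C, then Alexa 488 secondary for 45 min. Phalloidin and Hoechst counterstained the cells before confocal imaging; PKCα signal was quantified by immunofluorescence.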

[2] = system: Caco-2; assay: Effect on phosphorylated MEK at Ser217/221 level in human Caco-2 cells at 1 ug/ml measured after 48 hrs by Western blot analysis; assay type: functional, cell-based; conditions: dose 1.0 µg/ml
Summary of the method: (§2)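 Caco-2 cells (0.25 × 10^6/well) were treated at 1 µg/mL for 48 h, with or without 30 min pretreatment with 2.5 µM CRT0066854. Lysates (30 µg protein) were blotted for pSer217/221-MEK and total MEK, with actin as loading control. Detection was by ECL; n=2, t-test versus DMSO.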

[3] = target: T1, Protein kinase C zeta type (Homo sapiens) (UniProt Q05513); assay: Activation of PKCzeta in human Caco-2 cells assessed as increase in colocalization of PKCzeta and actin in peripheral to cell aggregates at 1 ug/ml measured after 48 hrs by immunostaining analysis; assay type: cell-based; conditions: filed as activator, dose 1.0 µg/ml; summary of the method: as §1
T1 sequence (whole entry): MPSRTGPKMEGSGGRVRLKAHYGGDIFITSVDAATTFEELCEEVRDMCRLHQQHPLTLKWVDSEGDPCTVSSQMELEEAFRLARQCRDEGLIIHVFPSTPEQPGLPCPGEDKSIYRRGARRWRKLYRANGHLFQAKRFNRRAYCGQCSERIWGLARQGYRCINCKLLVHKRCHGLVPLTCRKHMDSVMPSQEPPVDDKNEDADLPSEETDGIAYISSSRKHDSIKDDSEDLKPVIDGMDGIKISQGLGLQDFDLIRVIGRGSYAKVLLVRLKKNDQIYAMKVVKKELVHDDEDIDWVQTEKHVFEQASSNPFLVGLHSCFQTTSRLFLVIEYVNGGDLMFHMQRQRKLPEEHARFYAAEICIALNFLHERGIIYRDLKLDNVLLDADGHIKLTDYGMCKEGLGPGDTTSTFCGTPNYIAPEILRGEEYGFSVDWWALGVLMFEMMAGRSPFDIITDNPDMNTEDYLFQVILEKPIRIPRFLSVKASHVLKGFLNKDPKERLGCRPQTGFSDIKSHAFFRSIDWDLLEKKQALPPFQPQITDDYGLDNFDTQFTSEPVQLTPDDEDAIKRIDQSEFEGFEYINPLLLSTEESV

[4] = system: Caco-2; assay: Cytotoxicity against human Caco-2 cells assessed as cell death; assay type: functional, cell-based
[5] = system: Caco-2; assay: Upregulation of phosphorylated MEK at Ser217/221 level in human Caco-2 cells at 1 ug/ml preincubated for 30 mins with CRT0066854 hydrochloride followed by compound addition and measured after 48 hrs by Western blot analysis; assay type: functional, cell-based; conditions: dose 1.0 µg/ml; summary of the method: as §2
[6] = system: Caco-2; assay: Induction of morphological changes in human Caco-2 cells assessed as effect on cellular aggregation at 1 ug/ml preincubated for 30 mins with CRT0066854 hydrochloride followed by compound addition and measured after 48 hrs by Hoechst 3342 and phalloidin staining based confocal microscopic analysis; assay type: functional, cell-based; conditions: dose 1.0 µg/ml
Summary of the method: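 CRT0066854 hydrochloride (2.5 µM) was added to Caco-2 cells 30 min before compound at 1 µg/mL. After 48 h, nuclei and actin cytoskeleton were labelled and confocal views taken with a 20X objective; duplicates from one experiment.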

[7] = system: Caco-2; assay: Cytostatic activity against human Caco-2 cells assessed as inhibition of cell growth at 0.5 ug/ml incubated for 48 hrs by MTS assay relative to control; assay type: functional
Summary of the method: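 Caco-2 cells were seeded at 40 000/well 48 h before dosing. Compound was diluted from a 10 mg/mL DMSO stock into medium (0.125, 0.5 or 1 µg/mL final; DMSO ≤0.01%) and added in triplicate for 48 h. Viability was read by MTS absorbance at 490 nm and expressed relative to the DMSO control.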

[8] = target: T1, Protein kinase C zeta type (Homo sapiens); assay: Activation of PKCzeta in human Caco-2 cells assessed as increase in colocalization of PKCzeta and actin in dense cell aggregates at 1 ug/ml measured after 48 hrs by immunostaining analysis; assay type: cell-based; conditions: filed as activator, dose 1.0 µg/ml; summary of the method: as §1
[9] = system: Caco-2; assay: Cytostatic activity against human Caco-2 cells assessed as reduction in cell growth at 1 ug/ml preincubated for 15 mins with PD0325901 followed by compound addition and measured after 48 hrs by MTS assay; assay type: functional, cell-based; conditions: dose 1.0 µg/ml
Summary of the method: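 Caco-2 cells were pretreated with 0.5 µM PD0325901 for 15 min, then given compound at 1 µg/mL for 48 h. Viability was measured by MTS at 490 nm; n=3, t-test versus DMSO.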

[10] = target: Protein kinase C delta type (Homo sapiens) (UniProt Q05655); assay: (§3) Inhibition of PKCdelta in human Caco-2 cells assessed as ratio of phosphorylated PKCdelta at Ser664 residue to total PKCdelta level at 1 ug/ml incubated for 48 hrs by Western blot analysis (reference value: 0.77); assay type: cell-based; conditions: dose 1.0 µg/ml
Protein kinase C delta type (Homo sapiens), sequence (Q05655 whole entry, looked up): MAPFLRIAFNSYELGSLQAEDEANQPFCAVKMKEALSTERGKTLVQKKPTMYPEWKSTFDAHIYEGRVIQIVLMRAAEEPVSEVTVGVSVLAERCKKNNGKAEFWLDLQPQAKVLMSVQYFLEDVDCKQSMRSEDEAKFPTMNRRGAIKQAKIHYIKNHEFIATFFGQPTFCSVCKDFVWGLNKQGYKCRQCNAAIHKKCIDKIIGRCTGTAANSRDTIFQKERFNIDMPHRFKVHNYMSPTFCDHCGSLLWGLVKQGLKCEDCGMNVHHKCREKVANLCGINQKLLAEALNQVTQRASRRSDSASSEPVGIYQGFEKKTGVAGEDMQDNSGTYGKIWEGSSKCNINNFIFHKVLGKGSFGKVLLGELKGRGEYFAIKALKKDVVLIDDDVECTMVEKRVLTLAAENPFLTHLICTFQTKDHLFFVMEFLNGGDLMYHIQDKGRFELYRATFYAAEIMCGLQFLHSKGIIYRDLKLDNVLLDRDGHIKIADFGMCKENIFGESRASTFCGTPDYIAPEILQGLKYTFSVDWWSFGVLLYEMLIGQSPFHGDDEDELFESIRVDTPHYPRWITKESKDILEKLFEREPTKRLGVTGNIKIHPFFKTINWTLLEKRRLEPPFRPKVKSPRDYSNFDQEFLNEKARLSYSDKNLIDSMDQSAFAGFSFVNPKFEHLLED

[11] = system: Zika virus; assay: Antiviral activity against ZIKV expressing GFP reporter gene measured 24 hrs post infection; assay type: functional, organism-based
Summary of the method: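 Cells in 96-well plates were exposed to serial concentrations starting at 50 µg/mL and infected with GFP-reporter Zika virus at MOI 1. At 24 h post-infection, cells were fixed in 3.7% PFA and GFP-positive cells were counted by flow cytometry.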

[12] = target: Protein kinase C delta type (Homo sapiens) (UniProt Q05655); assay: as §3, with “preincubated” for “incubated”, “for 15 mins with PKCalpha inhibitor, Go6976 followed by compound addition and measured after” for “for”, “0.94)” for “0.77)”; assay type: cell-based; conditions: dose 1.0 µg/ml
Summary of the method: (§4)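 Caco-2 cells were given 0.2 µM Gö6976 for 15 min, then compound at 1 µg/mL for 48 h. Lysates (30 µg protein) were blotted for pSer664-PKCδ and total PKCδ with actin loading control, and the pSer664/total PKCδ ratio was quantified. Data are from one experiment.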

[13] = target: Protein kinase C delta type (Homo sapiens) (UniProt Q05655); assay: Inhibition of PKCdelta in human Caco-2 cells assessed as reduction in protein phosphorylation at Ser664 residue at 1 ug/ml incubated for 48 hrs by Western blot analysis; assay type: cell-based; conditions: dose 1.0 µg/ml
[14] = target: Protein kinase C delta type (Homo sapiens) (UniProt Q05655); assay: Inhibition of PKCdelta in human Caco-2 cells assessed as reduction in protein phosphorylation at Ser664 residue at 1 ug/ml preincubated for 15 mins with PKCalpha inhibitor, Go6976 followed by compound addition and measured after 48 hrs by Western blot analysis; assay type: cell-based; conditions: dose 1.0 µg/ml; summary of the method: as §4
[15] = target: T1, Protein kinase C zeta type (Homo sapiens); assay: Activation of PKCzeta in human Caco-2 cells assessed as increase in phosphorylation at Thr410 residue at 1 ug/ml measured after 48 hrs by Western blot analysis; assay type: cell-based; conditions: filed as activator, dose 1.0 µg/ml
Summary of the method: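 Caco-2 cells (0.25 × 10^6/well) were pretreated or not with 2.5 µM CRT0066854 for 30 min, then treated at 1 µg/mL for 48 h. Lysis buffer was pH 7.4 Tris/NaCl/0.1% Triton/EDTA with protease and phosphatase inhibitors. 30 µg protein was run on 4–15% SDS-PAGE, blotted and probed overnight at 4°C for pThr410-PKCζ and total PKCζ, with HRP/ECL detection.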

[16] = system: SARS-CoV-2; assay: Antiviral activity against SARS-CoV-2 assessed as reduction in progeny production measured 24 hrs post infection by PFU assay; assay type: functional, organism-based; conditions: Severe acute respiratory syndrome coronavirus 2, 24 h

SMILES	Activity [1]	Activity [2]	Activity [3]	Activity [4]	Activity [5]	Activity [6]	inhibition at 0.5 µg/mL [7]	Activity [8]	Activity [9]	Ratio [10]	IC50 [11]	Ratio [12]	inhibition [13]	inhibition [14]	Activity [15]	IC50 [16]
C=C(C)[C@]12C[C@@H](C)[C@@]34O[C@](/C=C/[C@@H]5O[C@H]5CCCCCCCCC)(O[C@@H]1[C@@H]3[C@@H]1O[C@]1(CO)[C@@H](O)[C@]1(O)C(=O)C(C)=C[C@H]14)O2	Active	inactive	Active	inactive	Active	inactive										
C=C(C)[C@]12C[C@@H](C)[C@@]34O[C@](/C=C/C=C/CCCCCCCCC)(O[C@@H]1[C@@H]3[C@@H]1O[C@]1(CO)[C@@H](O)[C@]1(O)C(=O)C(C)=C[C@H]14)O2	Active	inactive		inactive	Active		20%	Active	inactive	0.73	> 50 µM	0.68	Active	Active	Active	64.2 µM

— ChEMBL document CHEMBL5325455, “Daphnanes diterpenes from the latex of Hura crepitans L. and their PKCζ-dependent anti-proliferative activity on colorectal cancer cells” (Bioorg Med Chem, 2023)
